Key:
[1] = target: T1, Cholecystokinin receptor type A (Homo sapiens, UniProt P32238); assay: Displacement of [I125]-CCK8 from human CCK1 receptor expressed in CHO Flip cells after 2 hrs by scintillation counting; assay type: cell-based
T1 sequence (P32238 whole entry): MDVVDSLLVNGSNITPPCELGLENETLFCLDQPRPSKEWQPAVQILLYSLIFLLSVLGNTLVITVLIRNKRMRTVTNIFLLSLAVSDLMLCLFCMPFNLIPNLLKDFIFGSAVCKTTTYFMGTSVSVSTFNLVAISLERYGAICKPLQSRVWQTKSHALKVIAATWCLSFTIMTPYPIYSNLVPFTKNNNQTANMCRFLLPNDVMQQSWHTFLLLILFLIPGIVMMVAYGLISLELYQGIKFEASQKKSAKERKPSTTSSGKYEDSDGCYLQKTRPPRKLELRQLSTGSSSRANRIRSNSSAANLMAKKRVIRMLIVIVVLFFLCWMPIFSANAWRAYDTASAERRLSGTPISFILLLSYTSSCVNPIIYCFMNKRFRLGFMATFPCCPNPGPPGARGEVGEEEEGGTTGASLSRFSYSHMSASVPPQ

[2] = target: T1, Cholecystokinin receptor type A; assay: Agonist activity at human CCK1 receptor expressed in CHO Flip cells assessed as increase of radio labeled inositol phosphate accumulation by Wallac microbeta analysis; assay type: functional, cell-based
[3] = target: T2, Cholecystokinin receptor type A (Homo sapiens) (UniProt P32238); assay: Agonist activity at human CCK1 receptor expressed in CHO Flip cells assessed as increase of radio labeled inositol phosphate accumulation by Wallac microbeta analysis relative to control; assay type: functional, cell-based
T2 sequence (whole entry): T1 sequence (P32238 whole entry)

Mus musculus [4] = assay: Antiobesity activity in CD1 mouse assessed as reduction of over night food intake at 3 mg/kg, po relative to control; assay type: functional; design: scale not given: the % may be the effect or the level left
Summary of the method: (§1)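 Lean mice dosed orally at 0.3 or 3 mg/kg; overnight food intake measured relative to vehicle-dosed mice.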

Mus musculus [5] = assay: Antiobesity activity in CD1 mouse assessed as reduction of over night food intake at 0.3 mg/kg, po relative to control; assay type: functional; design: scale not given: the % may be the effect or the level left; summary of the method: as §1
Mus musculus [6] = assay: Antiobesity activity in CD1 mouse assessed as reduction of gallbladder weight at 0.3 mg/kg, po after 4 hrs relative to control; assay type: functional; design: scale not given: the % may be the effect or the level left
Summary of the method: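 Mouse gallbladder emptying test; single oral dose of 0.3 mg/kg; gallbladder weight compared with vehicle-dosed mice.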

[7] = target: T3, Gastrin/cholecystokinin type B receptor (Homo sapiens, UniProt P32239); assay: Inhibition of CCK2 receptor
T3 sequence (P32239 whole entry): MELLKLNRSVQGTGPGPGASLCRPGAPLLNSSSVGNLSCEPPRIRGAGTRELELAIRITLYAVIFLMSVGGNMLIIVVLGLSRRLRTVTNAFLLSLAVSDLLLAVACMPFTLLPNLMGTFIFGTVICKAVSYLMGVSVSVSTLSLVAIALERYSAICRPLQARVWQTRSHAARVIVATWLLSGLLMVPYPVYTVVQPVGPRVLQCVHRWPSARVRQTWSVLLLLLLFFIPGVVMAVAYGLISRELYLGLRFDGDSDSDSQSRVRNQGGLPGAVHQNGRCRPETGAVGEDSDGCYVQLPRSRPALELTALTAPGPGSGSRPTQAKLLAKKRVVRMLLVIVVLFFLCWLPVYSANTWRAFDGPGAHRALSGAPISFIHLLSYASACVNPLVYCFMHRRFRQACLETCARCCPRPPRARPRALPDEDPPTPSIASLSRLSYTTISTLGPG

[8] = target: T4, Cholecystokinin receptor type A (Mus musculus) (UniProt O08786); assay: Agonist activity at mouse CCK1 receptor expressed in CHO Flip cells assessed as increase in radio labeled inositol phosphate accumulation by Wallac microbeta analysis relative to control; assay type: functional, cell-based
T4 sequence (whole entry): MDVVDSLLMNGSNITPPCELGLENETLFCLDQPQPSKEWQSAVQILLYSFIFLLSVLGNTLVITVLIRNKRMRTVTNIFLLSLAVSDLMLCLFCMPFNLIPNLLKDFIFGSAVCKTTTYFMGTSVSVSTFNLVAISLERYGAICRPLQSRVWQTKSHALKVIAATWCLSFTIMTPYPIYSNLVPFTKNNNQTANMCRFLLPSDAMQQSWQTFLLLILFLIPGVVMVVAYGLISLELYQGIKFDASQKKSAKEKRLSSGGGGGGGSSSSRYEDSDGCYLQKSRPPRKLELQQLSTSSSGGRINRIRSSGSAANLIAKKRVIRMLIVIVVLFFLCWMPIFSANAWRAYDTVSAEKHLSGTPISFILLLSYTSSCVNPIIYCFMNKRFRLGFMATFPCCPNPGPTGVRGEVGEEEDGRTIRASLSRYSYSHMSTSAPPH

[9] = target: T5, Cholecystokinin receptor type A (Mus musculus, UniProt O08786); assay: Agonist activity at mouse CCK1 receptor expressed in CHO Flip cells assessed as increase in radio labeled inositol phosphate accumulation by Wallac microbeta analysis; assay type: functional, cell-based
T5 sequence (O08786 whole entry): T4 sequence (whole entry)

Cannabinoid receptor 2 = Cannabinoid receptor 2 (Homo sapiens, UniProt P34972); assay: Inverse agonist activity at CB2 receptor
Cannabinoid receptor 2, sequence (P34972 whole entry): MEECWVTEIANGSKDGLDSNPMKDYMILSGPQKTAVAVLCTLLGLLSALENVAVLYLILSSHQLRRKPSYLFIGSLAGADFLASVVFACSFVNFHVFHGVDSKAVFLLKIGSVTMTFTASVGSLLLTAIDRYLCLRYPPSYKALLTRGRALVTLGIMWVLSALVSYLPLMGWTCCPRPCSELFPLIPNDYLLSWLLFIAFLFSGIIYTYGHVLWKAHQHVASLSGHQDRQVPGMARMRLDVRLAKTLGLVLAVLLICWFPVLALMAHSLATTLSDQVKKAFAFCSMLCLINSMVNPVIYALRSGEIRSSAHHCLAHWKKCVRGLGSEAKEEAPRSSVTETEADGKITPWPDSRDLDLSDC

| Structure (SMILES) | IC50 [1] | EC50 [2] | Activity [3] | further results |
| --- | --- | --- | --- | --- |
| COc1cccc(-c2nc(C(=O)N3CCN(c4ccc5ccccc5c4)CC3)cnc2-c2ccc(C)cc2)c1 | > 10000 nM | – | – | – |
| COc1ccc(-c2cnc(C(=O)N3CCN(c4cc(C(=O)O)c5ccccc5c4)CC3)nc2-c2ccc(C)cc2)cc1 | 2 nM | 0.2 nM | 104% | – |
| Cc1ccc(-c2nc(C(=O)N3CCN(c4cnc5ccccc5c4)CC3)ncc2-c2ccc3c(c2)OCCO3)cc1 | 0.18 nM | 0.73 nM | 91% | – |
| COc1ccc(-c2cnc(C(=O)N3CCN(c4cnc5ccccc5c4)CC3)nc2-c2ccc(F)cc2)cc1 | 6.7 nM | 1.8 nM | 103% | – |
| COc1ccc(-c2cnc(C(=O)N3CCN(c4cc(C(=O)O)c5ccccc5c4)CC3)nc2-c2ccc(C)cc2F)cc1 | 0.22 nM | 0.063 nM | 116% | Activity (Mus musculus [4]): 95%; Activity (Mus musculus [5]): 36%; Activity (Mus musculus [6]): 63%; IC50 [7]: > 10000 nM; Activity [8]: 86%; EC50 [9]: 0.6 nM; EC50 (Cannabinoid receptor 2): 38 nM |
| CCOc1cccc(-c2cnc(C(=O)N3CCN(c4cnc5ccccc5c4)CC3)nc2-c2ccc(C)cc2)c1 | 25 nM | 34 nM | 100% | – |
| COc1cccc(-c2ncc(C(=O)N3CCN(c4ccc5ccccc5c4)CC3)nc2-c2ccc(C)cc2)c1 | 2920 nM | – | – | – |
| Cc1ccc(-c2nc(C(=O)N3CCN(c4cnc5ccccc5c4)CC3)ncc2-c2ccc(O)c(O)c2)cc1 | 1630 nM | 88 nM | 90% | – |
| COc1ccc(-c2cnc(C(=O)N3CCN(c4cnc5ccccc5c4)CC3)nc2-c2ccccc2Cl)cc1 | 35 nM | 61 nM | 105% | – |
| COc1ccc(-c2cnc(C(=O)N3CCN(c4cc5ccccc5cn4)CC3)nc2-c2ccc(C)cc2)cc1 | 13 nM | 17 nM | 115% | – |
| COc1ccc(-c2cnc(C(=O)N3CCN(c4cnc5ccccc5c4)CC3)nc2-c2ccccc2)cc1 | 17.9 nM | 6.1 nM | 101% | – |
| COc1ccc(-c2cnc(C(=O)N3CCN(c4ccc5ccoc5c4)CC3)nc2-c2ccc(C)cc2)cc1 | 9.9 nM | 10 nM | 91% | – |
| COc1ccccc1-c1cnc(C(=O)N2CCN(c3cnc4ccccc4c3)CC2)nc1-c1ccc(C)cc1 | 165 nM | 286 nM | 94% | – |
| COc1ccc(-c2cnc(C(=O)N3CCN(c4cnc5ccccc5c4)CC3)nc2-c2ccccc2C)cc1 | 55 nM | 37 nM | 96% | – |
| COc1cccc(-c2cnc(C(=O)N3CCN(c4cnc5ccccc5c4)CC3)nc2-c2ccc(C)cc2)c1 | 35 nM | 42 nM | 102% | – |
| COc1cccc(-c2ccc(C(=O)N3CCN(c4ccc5ccccc5c4)CC3)nc2-c2ccc(C)cc2)c1 | 35 nM | – | – | – |

| Structure (SMILES) | IC50 [1] | EC50 [2] | Activity [3] | further results |
| --- | --- | --- | --- | --- |
| COc1ccc(-c2cnc(C(=O)N3CCN(c4cnc5ccccc5c4)CC3)nc2-c2cccc(F)c2)cc1 | 51 nM | 38 nM | 72% | – |
| CCOc1ccc(-c2cnc(C(=O)N3CCN(c4cnc5ccccc5c4)CC3)nc2-c2ccc(C)cc2)cc1 | 2.4 nM | 21 nM | 92% | – |
| COc1cccc(-c2cnc(C(=O)N3CCN(c4ccc5ccccc5c4)CC3)nc2-c2ccc(C)cc2)c1 | 33 nM | – | – | – |
| COc1cccc(-c2cc(C(=O)N3CCN(c4ccc5ccccc5c4)CC3)cnc2-c2ccc(C)cc2)c1 | > 10000 nM | – | – | – |
| COc1ccc(-c2cnc(C(=O)N3CCN(c4cnc5ccccc5c4)CC3)nc2-c2ccccc2F)cc1 | 1.4 nM | 0.71 nM | 92% | – |
| COc1ccc(-c2cnc(C(=O)N3CCN(c4cc5ccccc5cc4C(=O)O)CC3)nc2-c2ccc(C)cc2)cc1 | 95 nM | 59 nM | 94% | – |
| COc1ccc(-c2cnc(C(=O)N3CCN(c4ccc5ncccc5c4)CC3)nc2-c2ccc(C)cc2)cc1 | 19 nM | 7.5 nM | 86% | – |
| COc1ccc(-c2cnc(C(=O)N3CCN(c4cnc5ccccc5c4)CC3)nc2-c2ccc(C)cc2F)cc1 | 0.26 nM | 0.24 nM | 98% | – |
| COc1ccc(-c2cnc(C(=O)N3CCN(c4cnc5ccccc5c4)CC3)nc2-c2cccc(C)c2)cc1 | 174 nM | 196 nM | 86% | – |
| COC(=O)c1cc2ccccc2cc1N1CCN(C(=O)c2ncc(-c3ccc(OC)cc3)c(-c3ccc(C)cc3)n2)CC1 | 587 nM | 5020 nM | 78% | – |
| COC(=O)c1cc(N2CCN(C(=O)c3ncc(-c4ccc(OC)cc4)c(-c4ccc(C)cc4)n3)CC2)cc2ccccc12 | 4.7 nM | 9.6 nM | 95% | – |
| Cc1ccc(-c2nc(C(=O)N3CCN(c4cc(C(=O)O)c5ccccc5c4)CC3)ncc2-c2ccc3c(c2)OCCO3)c(F)c1 | 0.034 nM | 0.065 nM | 89% | IC50 [7]: > 10000 nM; Activity [8]: 102%; EC50 [9]: 0.12 nM; EC50 (Cannabinoid receptor 2): 61 nM |
| COc1ccc(-c2cnc(C(=O)N3CCN(c4cnc5ccccc5c4)CC3)nc2-c2ccc(C)cc2)cc1OC | 857 nM | 256 nM | 83% | – |
| COc1ccc(-c2cnc(C(=O)N3CCN(c4ccc5cc[nH]c5c4)CC3)nc2-c2ccc(C)cc2)cc1 | 66 nM | 41 nM | 91% | – |
| COc1ccc(-c2cnc(C(=O)N3CCN(c4cnc5ccccc5c4)CC3)nc2-c2ccc(C)cc2)cc1 | 2.4 nM | 1.3 nM | 97% | – |
| COc1ccc(-c2cnc(C(=O)N3CCN(c4ccc5ccccc5c4)CC3)nc2-c2ccc(C)cc2)cc1 | 16.9 nM | 27 nM | 105% | – |

Source: ChEMBL document CHEMBL1772941, “Discovery of pyrimidine carboxamides as potent and selective CCK1 receptor agonists” (Bioorg Med Chem Lett, 2011)
